Data on 19 compounds can be found in ChEMBL document CHEMBL4411330, “Effects of Systematic Shortening of Noncovalent C8 Side Chain on the Cytotoxicity and NF-κB Inhibitory Capacity of Pyrrolobenzodiazepines (PBDs)” (J Med Chem, 2019).

In data set [1] the target is Transcription factor p65 (Homo sapiens) (UniProt Q04206). Kind of data set: Inhibition of NF-kappaB in human JJN-3 cells assessed as reduction in p65 DNA binding activity up to 30 nM after 4 hrs by ELISA. The format is cell-based.
A short description of data set [2]: Cytotoxicity against human primary CLL cells assessed as cell death after 48 hrs by annexin V/propidium iodide-staining based flow cytometry. The format is functional. The following applies: read-out: LC50 (the source's name). A digest of the protocol:
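Primary patient CLL cells were isolated by Histopaque density gradient, phenotyped by flow cytometry and used within 24 h. Culture was RPMI with 10% FBS, 1% glutamate and 1% pen/strep, plus IL-4 5 ng/ml added with compound, at 37 °C, 5% CO2. Cells at 1,000,000 cells/ml were treated from 1 nM upward for 48 h, in triplicate. Annexin V-FITC/PI was read by flow cytometry, and LC50 came from sigmoidal dose-response fits.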

A short description of data set [3]: Therapeutic index, ratio of LC50 for human T cells to LC50 for human primary CLL cells. It counts as toxicity. The note with it: T cells versus primary CLL cells, read-out: TI.
A short description of data set [4]: Cytotoxicity against human B cells assessed as cell death after 48 hrs by annexin V/propidium iodide-staining based flow cytometry. The following applies: read-out: LC50. In a few lines:
(§1)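 Normal peripheral blood B or T cells from three donors were isolated by Histopaque density gradient and phenotyped for CD19/CD3/CD38/CD49d. They were used within 24 h in RPMI with 10% FBS, 1% glutamate and 1% pen/strep at 37 °C, 5% CO2. Cells at 1,000,000 cells/ml were exposed from 1 nM upward for 48 h, in triplicate. FITC-Annexin V/PI staining was read by flow cytometry, and LC50 was taken from the dose-response curves.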

For data set [5], the target named is T1, Nuclear factor NF-kappa-B p105 subunit (Homo sapiens) (UniProt P19838).
T1 sequence (whole entry): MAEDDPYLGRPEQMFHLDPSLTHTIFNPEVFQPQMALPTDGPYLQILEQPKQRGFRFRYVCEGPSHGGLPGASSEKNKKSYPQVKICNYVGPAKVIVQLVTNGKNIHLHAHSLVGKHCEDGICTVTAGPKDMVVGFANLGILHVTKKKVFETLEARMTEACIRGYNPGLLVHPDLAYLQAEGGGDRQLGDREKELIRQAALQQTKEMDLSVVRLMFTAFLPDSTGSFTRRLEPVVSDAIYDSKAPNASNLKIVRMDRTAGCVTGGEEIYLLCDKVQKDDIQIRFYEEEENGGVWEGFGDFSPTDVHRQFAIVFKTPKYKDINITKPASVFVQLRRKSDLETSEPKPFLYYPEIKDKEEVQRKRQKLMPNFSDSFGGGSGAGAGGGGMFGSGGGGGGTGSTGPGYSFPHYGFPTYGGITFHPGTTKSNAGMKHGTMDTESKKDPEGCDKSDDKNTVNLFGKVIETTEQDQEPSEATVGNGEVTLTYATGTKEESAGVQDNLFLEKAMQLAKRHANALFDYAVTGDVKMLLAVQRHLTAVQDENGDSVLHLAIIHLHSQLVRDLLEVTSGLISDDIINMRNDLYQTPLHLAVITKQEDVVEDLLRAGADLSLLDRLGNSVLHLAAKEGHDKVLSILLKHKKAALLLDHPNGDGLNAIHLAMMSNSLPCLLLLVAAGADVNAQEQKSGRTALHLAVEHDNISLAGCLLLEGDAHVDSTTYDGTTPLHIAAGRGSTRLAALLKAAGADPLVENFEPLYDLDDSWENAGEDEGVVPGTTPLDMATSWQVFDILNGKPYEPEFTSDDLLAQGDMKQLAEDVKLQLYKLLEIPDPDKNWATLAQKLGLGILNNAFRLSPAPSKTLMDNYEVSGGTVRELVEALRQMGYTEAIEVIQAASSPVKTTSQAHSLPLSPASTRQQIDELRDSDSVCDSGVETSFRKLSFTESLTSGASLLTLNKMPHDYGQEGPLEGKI
Kind of data set: Inhibition of NF-kappaB in human JJN-3 cells assessed as reduction in p50 DNA binding activity up to 30 nM after 4 hrs by ELISA. The format is cell-based.

The nature of data set [6]: Therapeutic index, ratio of LC50 for human B cells to LC50 for human primary CLL cells. The format is toxicity. The following applies: B cells versus primary CLL cells, read-out: TI.
For the next data set, the system named is JJN-3. Kind of data set: Cytotoxicity against human JJN-3 cells assessed as cell death after 48 hrs by annexin V/propidium iodide-staining based flow cytometry. The format is functional. The following applies: JJN-3, 48 h, read-out: LC50 (the source's name). A digest of the protocol: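 JJN-3 cells were grown in DMEM with 20% FBS, 1% pen/strep and 1% pyruvate at 37 °C, 5% CO2. They were seeded at 1,000,000 cells/ml and exposed to compound from 1 nM upward for 48 h, in triplicate. Cell death was measured by Annexin V-FITC/propidium iodide flow cytometry, and LC50 was derived from sigmoidal dose-response curves.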

The nature of data set [7]: Cytotoxicity against human T cells assessed as cell death after 48 hrs by annexin V/propidium iodide-staining based flow cytometry. The following applies: read-out: LC50. In a few lines:
as §1

Data set [8] addresses T2, Transcription factor RelB (Homo sapiens) (UniProt Q01201).
T2 sequence (whole entry): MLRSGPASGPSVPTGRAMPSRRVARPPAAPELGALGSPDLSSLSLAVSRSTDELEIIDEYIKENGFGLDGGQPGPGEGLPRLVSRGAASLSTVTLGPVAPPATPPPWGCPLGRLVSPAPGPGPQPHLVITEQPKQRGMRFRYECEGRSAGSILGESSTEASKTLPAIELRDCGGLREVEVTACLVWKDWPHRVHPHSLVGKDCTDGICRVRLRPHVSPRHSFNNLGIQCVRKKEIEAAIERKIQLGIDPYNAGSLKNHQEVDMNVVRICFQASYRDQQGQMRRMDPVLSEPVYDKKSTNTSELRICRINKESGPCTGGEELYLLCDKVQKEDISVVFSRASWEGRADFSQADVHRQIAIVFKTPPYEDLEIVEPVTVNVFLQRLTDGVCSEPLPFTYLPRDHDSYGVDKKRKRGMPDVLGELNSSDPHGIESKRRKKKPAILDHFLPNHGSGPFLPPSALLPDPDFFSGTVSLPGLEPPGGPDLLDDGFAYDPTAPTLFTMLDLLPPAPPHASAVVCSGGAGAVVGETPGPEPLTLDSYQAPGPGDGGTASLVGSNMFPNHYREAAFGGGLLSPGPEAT
Put plainly: Inhibition of NF-kappaB in human JJN-3 cells assessed as reduction in RelB DNA binding activity up to 30 nM after 4 hrs by ELISA. The format is cell-based.

Active and inactive are the calls of the source. No cut-off for these calls is given here.

Transcription factor p65 (Homo sapiens), sequence (Q04206 whole entry): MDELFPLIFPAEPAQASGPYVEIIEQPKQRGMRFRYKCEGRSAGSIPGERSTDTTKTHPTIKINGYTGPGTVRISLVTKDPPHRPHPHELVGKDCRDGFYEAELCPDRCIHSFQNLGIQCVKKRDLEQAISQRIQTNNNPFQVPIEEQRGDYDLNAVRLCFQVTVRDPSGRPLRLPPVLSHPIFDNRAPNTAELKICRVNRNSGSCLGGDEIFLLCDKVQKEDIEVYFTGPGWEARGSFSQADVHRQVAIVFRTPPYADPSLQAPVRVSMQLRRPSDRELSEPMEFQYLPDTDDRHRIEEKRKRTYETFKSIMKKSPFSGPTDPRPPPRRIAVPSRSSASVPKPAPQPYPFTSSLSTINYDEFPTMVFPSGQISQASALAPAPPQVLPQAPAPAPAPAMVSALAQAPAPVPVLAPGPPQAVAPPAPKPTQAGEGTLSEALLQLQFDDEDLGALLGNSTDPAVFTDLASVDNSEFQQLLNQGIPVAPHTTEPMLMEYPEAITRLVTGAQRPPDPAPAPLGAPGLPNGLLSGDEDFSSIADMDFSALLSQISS

In the case of `COc1cc2c(cc1OCCCC(=O)Nc1ccc3occc3c1)N=C[C@@H]1CCCN1C2=O`, the inhibition result in data set [1] and in [5] was “Active” each time. In addition, the CC50 worked out at 9.4 nM in data set [2] and 44 nM in the data set with JJN-3. For the same compound, the selectivity ratio came to 415 in data set [3] and 149 in [6]. Further, the results for the CC50 at 48 h in data set [4] and in data set [7] were 1400 nM and 3900 nM, respectively. Also, the inhibition result in data set [8] was “inactive”.

Turning to `COC(=O)c1cc(NC(=O)c2cc(NC(=O)CCCOc3cc4c(cc3OC)C(=O)N3CCC[C@H]3C=N4)cn2C)cn1C`, the CC50 in data set [2] was found to be 39 nM; with JJN-3, 21 nM.

`CCCOc1ccc(NC(=O)CCCOc2cc3c(cc2OC)C(=O)N2CCC[C@H]2C=N3)cc1`: the CC50 in [2] came to 8.5 nM; with JJN-3 it was 8.7 nM. For the same compound, the selectivity ratio was determined as 129 in [3] and 45.9 in data set [6]. The CC50 at 48 h in data set [4] is 390 nM; in data set [7], 1100 nM.

On to `COc1cc2c(cc1OCCCC(=O)Nc1ccc(C)c(C)c1)N=C[C@@H]1CCCN1C2=O`, for which the CC50 in data set [2] came to 8.6 nM; in the data set on JJN-3 it was 23.7 nM.

Turning to `COc1cc2c(cc1OCCCC(=O)Nc1ccc3c(c1)CCO3)N=C[C@@H]1CCCN1C2=O`, the CC50 in [2] worked out at 5.1 nM; in the data set with JJN-3, 14.7 nM.

As for `CCCNC(=O)CCCOc1cc2c(cc1OC)C(=O)N1CCC[C@H]1C=N2`, the CC50 in [2] was 25100 nM; in the data set with JJN-3 it was 12700 nM.

Regarding `COc1cc2c(cc1OCCCC(=O)Nc1ccc3c(c1)CCC3)N=C[C@@H]1CCCN1C2=O`, the CC50 in data set [2] is 7.7 nM; in the data set with JJN-3, 30 nM.

Turning to `COC(=O)c1cc2cc(NC(=O)CCCOc3cc4c(cc3OC)C(=O)N3CCC[C@H]3C=N4)ccc2o1`, the results for the CC50 (in [2]; in the data set on JJN-3) were 8.9 nM and 49 nM, respectively. In addition, the values for the selectivity ratio in [3] and in data set [6] were 236 and 46.1, respectively. For the same compound, the CC50 at 48 h in data set [4] stood at 410 nM; in data set [7], 2100 nM.

As for `COc1cc2c(cc1OCCCC(=O)Nc1cccc(C)c1)N=C[C@@H]1CCCN1C2=O`, the values for the CC50 (in data set [2]; with JJN-3) were 13.6 nM and 20.2 nM, respectively.

As for `COc1cc2c(cc1OCCCC(=O)Nc1ccccc1)N=C[C@@H]1CCCN1C2=O`, the inhibition result in data set [1] and in data set [8] was “inactive” in each case. Besides, the CC50 in data set [2] turned out to be 11.6 nM; in the data set with JJN-3, 26.4 nM. In data set [5], the inhibition entry is “Active”.

`COc1cc2c(cc1OCCCC(=O)Nc1ccncc1)N=C[C@@H]1CCCN1C2=O`: the results for the CC50 (in [2]; with JJN-3) were 4900 nM and 6700 nM, respectively.

On to `CCCCNC(=O)CCCOc1cc2c(cc1OC)C(=O)N1CCC[C@H]1C=N2`, for which the CC50 in data set [2] was determined as 22400 nM; with JJN-3 it was 51600 nM.

`CNC(=O)CCCOc1cc2c(cc1OC)C(=O)N1CCC[C@H]1C=N2`: the results for the CC50 (in [2]; with JJN-3) were 16100 nM and 18500 nM, respectively.

As for `COc1cc2c(cc1OCCCC(=O)Nc1ccc(C)cc1)N=C[C@@H]1CCCN1C2=O`, the CC50 in [2] came out at 12.3 nM; in the data set with JJN-3, 17.5 nM.

As for `COc1cc2c(cc1OCCCC(=O)Nc1cccnc1)N=C[C@@H]1CCCN1C2=O`, the CC50 in data set [2] came to 4200 nM; in the data set with JJN-3 it was 1600 nM.

Take `CCNC(=O)CCCOc1cc2c(cc1OC)C(=O)N1CCC[C@H]1C=N2`: the CC50 was 11700 nM in data set [2] and 28700 nM in the data set with JJN-3.

Take `COc1ccc(NC(=O)CCCOc2cc3c(cc2OC)C(=O)N2CCC[C@H]2C=N3)cc1`: the inhibition result in data set [1] and in data set [8] was “inactive” in each case. Also, the CC50 stood at 8.9 nM in [2] and 15.3 nM in the data set with JJN-3. Moreover, the selectivity ratio came to 77.5 in data set [3] and 71.9 in data set [6]. The values for the CC50 at 48 h in data set [4] and in data set [7] were 640 nM and 690 nM, respectively. Moreover, the inhibition entry in data set [5] was “Active”.

`COc1cc2c(cc1OCCCC(=O)NC1CCCCC1)N=C[C@@H]1CCCN1C2=O`: the CC50 in data set [2] was determined as 7100 nM; in the data set on JJN-3, 1400 nM. Moreover, the selectivity ratio came out at 1.74 in data set [3] and 0.24 in data set [6]. Also, the CC50 at 48 h in data set [4] was determined as 1700 nM; in data set [7], 12400 nM.

As to `COc1cc2c(cc1OCCCC(=O)Nc1ccc(O)cc1)N=C[C@@H]1CCCN1C2=O`, the inhibition entry in data set [1] and in [8] was “inactive” in each case. Moreover, the CC50 was 5500 nM in data set [2] and 2200 nM in the data set with JJN-3. In addition, in data set [5], the inhibition result was “Active”.
